According to ChEMBL document CHEMBL1121614, “Synthesis and antiallergy activity of 4-oxopyrano[3,2-b]indoles” (1980):
Calls of active or inactive are those of the source. The rule behind the calls is not given here.

How the values were obtained:
[1] = test system: Rattus norvegicus; assay: Inhibition of rat passive cutaneous anaphylaxis at 5.0 mg/kg dose after peroral administration; type: functional; settings: route oral
Method in brief: (§1)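 Rats were sensitized by intradermal injection of antiserum dilutions at several back sites. Drug was suspended in 1% gum tragacanth in saline and given po or ip 10–15 min before challenge with iv ovalbumin (1 mg in 1 mL saline with 0.25% Evans blue). At 30 min the wheal's mean orthogonal diameter was measured. Diameter was plotted against antiserum level and extrapolated to zero. Five rats per group.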

[2] = test system: Rattus norvegicus; assay: Inhibition of rat passive cutaneous anaphylaxis at 5.0 mg/kg dose after intraperitoneal administration; type: functional; settings: ip; method in brief: as §1
[3] = test system: Rattus norvegicus; assay: Inhibition of rat passive cutaneous anaphylaxis at 1.0 mg/kg dose after intraperitoneal administration; type: functional; settings: ip; method in brief: as §1
[4] = test system: Rattus norvegicus; assay: The compound was tested for inhibition of rat passive cutaneous anaphylaxis at 2.0 mg/kg dose after peroral administration; type: functional; settings: route oral; method in brief: as §1
[5] = test system: Rattus norvegicus; assay: The compound was tested for inhibition of rat passive cutaneous anaphylaxis at 1 mg/kg dose after iv administration; type: functional
Method in brief: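 Rat PCA by the iv route. Antiserum dilutions were injected intradermally on the back 48 h before iv challenge with 1 mg ovalbumin in 1 mL saline plus 0.25% Evans blue. Compound was dissolved, if needed, in slight molar excess NaHCO3 and diluted into the antigen solution. Wheal diameter was read at 30 min and extrapolated to zero antiserum by least squares. Groups of five.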

[6] = test system: Rattus norvegicus; assay: The compound was tested for inhibition of rat passive cutaneous anaphylaxis at 10 mg/kg dose after intraperitoneal administration; type: functional; settings: ip
[7] = test system: Rattus norvegicus; assay: The compound was tested for inhibition of rat passive cutaneous anaphylaxis at 2.0 mg/kg dose after intraperitoneal administration; type: functional; settings: ip
[8] = test system: Rattus norvegicus; assay: The compound was tested for inhibition of rat passive cutaneous anaphylaxis at 5.0 mg/kg dose after peroral administration; O means inactive; type: functional, organism-based; parameters: dose 5 mg/kg; method in brief: as §1
[9] = test system: Rattus norvegicus; assay: The compound was tested for inhibition of rat passive cutaneous anaphylaxis at 1.0 mg/kg dose after peroral administration; type: functional; settings: route oral; method in brief: as §1

| Compound | inhibition in vivo at 5 mg/kg [1] [%] | inhibition in vivo at 5 mg/kg [2] [%] | inhibition in vivo at 1 mg/kg [3] [%] | also measured |
| --- | --- | --- | --- | --- |
| O=C(Nc1nn[nH]n1)c1cc(=O)c2c(o1)c1ccccc1n2-c1ccccc1 | 7 | 0 |  |  |
| CCn1c2ccccc2c2oc(-c3nn[nH]n3)cc(=O)c21 | 70 | 100 | 100 |  |
| O=C(O)c1cc(=O)c2c(o1)c1ccccc1n2-c1ccccc1 |  |  | 13 | inhibition in vivo at 2 mg/kg [4]: 0%; inhibition in vivo at 1 mg/kg [5]: 100% |
| Cn1c2ccc([N+](=O)[O-])cc2c2oc(C(=O)O)cc(=O)c21 | 0 | 100 | 1 |  |
| Cn1c2ccccc2c2oc(-c3nn[nH]n3)cc(=O)c21 | 39 | 100 | 87 |  |
| Cn1c2ccc(Cl)cc2c2oc(C(=O)Nc3nn[nH]n3)cc(=O)c21 | 6 | 100 | 38 |  |
| Cc1ccc2c(c1)c1oc(-c3nn[nH]n3)cc(=O)c1n2C | 56 | 100 | 25 |  |
| Cc1ccc2c(c1)c1oc(C(=O)Nc3nn[nH]n3)cc(=O)c1n2C | 0 | 100 | 33 |  |
| Cn1c2c([N+](=O)[O-])cc([N+](=O)[O-])cc2c2oc(C(=O)O)cc(=O)c21 | 0 | 0 |  |  |
| O=C(O)c1cc(=O)c2c(OCC(O)COc3cccc4oc(C(=O)O)cc(=O)c34)cccc2o1 [CROMOLYN SODIUM] |  |  |  | inhibition in vivo at 10 mg/kg [6]: 89%; inhibition in vivo at 2 mg/kg [7]: 50%; inhibition [8]: inactive |
| Cn1c2ccc(Cl)cc2c2oc(-c3nn[nH]n3)cc(=O)c21 | 33 | 100 | 46 |  |
| Cn1c2ccc(Cl)cc2c2oc(C(=O)O)cc(=O)c21 | 2 | 23 |  |  |
| O=C1c2ccccc2S(=O)(=O)c2cc(-c3nn[nH]n3)ccc21 [DOXANTRAZOLE] | 50 |  | 33 | inhibition in vivo at 10 mg/kg [6]: 97% |
| Cn1c2ccc([N+](=O)[O-])cc2c2oc(C(=O)Nc3nn[nH]n3)cc(=O)c21 |  | 100 | 42 | inhibition in vivo at 1 mg/kg [9]: 15% |
| Cn1c2c([N+](=O)[O-])cc([N+](=O)[O-])cc2c2oc(C(=O)Nc3nn[nH]n3)cc(=O)c21 |  | 48 |  |  |
| O=c1cc(-c2nn[nH]n2)oc2c3ccccc3n(-c3ccccc3)c12 | 32 | 100 | 61 |  |
| Cc1ccc2c(c1)c1oc(C(=O)O)cc(=O)c1n2C |  |  | 18 | inhibition in vivo at 2 mg/kg [4]: 11% |
| Cn1c2ccccc2c2oc(C(=O)Nc3nn[nH]n3)cc(=O)c21 | 0 | 100 | 28 |  |
| Cn1c2ccccc2c2oc(C(=O)O)cc(=O)c21 | 96 | 100 | 30 |  |
| CCn1c2ccccc2c2oc(C(=O)O)cc(=O)c21 |  |  | 0 | inhibition in vivo at 2 mg/kg [4]: 22%; inhibition in vivo at 1 mg/kg [5]: 100% |
| CCn1c2ccccc2c2oc(C(=O)Nc3nn[nH]n3)cc(=O)c21 | 1 | 100 | 12 |  |
